Test results from ChEMBL document CHEMBL1154190, “Development and screening of water-soluble analogues of progesterone and allopregnanolone in models of brain injury” (J Med Chem, 2009).

What was measured:
[1] = Solubility in phosphate buffered saline; assay type: physicochemical
Procedure, shortened: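 Compound added in small portions to phosphate buffered saline at room temperature with stirring until a visible saturation end point; solubility reported as mg/mL.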

[2] = Inhibition of glutamate-induced excitotoxicity in rat E18 cells assessed as reduction in cell death at 5 uM pretreated for 24 hrs before glutamate challenge measured after 24 hrs by MTT assay; assay type: functional
Procedure, shortened: (§1)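 Rat E18 primary cortical cells cultured 8-10 days in neurobasal medium, pretreated 24 h with compound (tested at 0.1-80 μM, DMSO <5 μL/mL medium), then glutamate 0.5 μM (in PBS pH 7.4) added for a further 24 h with compound still present. Viability by MTT formazan photometry; reduction in cell death vs glutamate-only control, mean ± SEM, ANOVA/Dunnett, p < 0.05.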

[3] = Inhibition of glutamate-induced excitotoxicity in rat E18 cells assessed as reduction in cell death at 80 uM pretreated for 24 hrs before glutamate challenge measured after 24 hrs by MTT assay; assay type: functional
Procedure, shortened: (§2)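 Rat E18 primary cortical neurons cultured 8-10 days in neurobasal medium, pretreated 24 h with compound (0.1-80 μM, DMSO, final DMSO <5 μL/mL), then glutamate 0.5 μM (in PBS pH 7.4) for 24 h with compound still present. Viability read by MTT formazan photometry; % reduction in cell death vs glutamate control, mean ± SEM, ANOVA with Dunnett's test.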

[4] = Inhibition of glutamate-induced excitotoxicity in rat E18 cells assessed as reduction in cell death at 10 uM pretreated for 24 hrs before glutamate challenge measured after 24 hrs by MTT assay; assay type: functional; procedure, shortened: as §1
[5] = tested on: Rattus norvegicus; test: Neuroprotective effect against traumatic brain injury-induced cerebral edema in rat assessed as decrease in edema level at 8 mg/kg administered intraperitoneally 1 hr post-TBI followed by second sc dose at 6 hrs post-TBI measured after 24 hrs relative to control; assay type: functional; design: scale not given: the % may be the effect or the level left; details: route intraperitoneal at 1 h, then subcutaneous at 6 h
Procedure, shortened: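 Bilateral medial frontal cortex contusion made with a pneumatic impactor in rats under isoflurane (5% induction, 2% maintenance, N₂O/O₂), body temperature held with a heating blanket. Dosing: 8 mg/kg in 22.5% w/v 2-hydroxypropyl-β-cyclodextrin, IP at 1 h, then SC at 6 h. Sham and vehicle groups included. At 24 h, pentobarbital overdose; pericontusional tissue dried at 60 °C, 0.3 atm for 24 h. Water % = (wet−dry)/wet×100; decrease vs vehicle, mean ± SEM.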

[6] = Inhibition of glutamate-induced excitotoxicity in rat E18 cells assessed as reduction in cell death at 20 uM pretreated for 24 hrs before glutamate challenge measured after 24 hrs by MTT assay; assay type: functional; procedure, shortened: as §2
[7] = phosphate buffered saline, read-out: solubility

SMILES	solubility [1, 7] [µg/mL]	inhibition at 5 µM [2] [%]	Activity [5] [%]	also measured
CC(=O)[C@H]1CC[C@H]2[C@@H]3CCC4=C[C@@H](OC(=O)[C@H](C)N)CC[C@]4(C)[C@H]3CC[C@]12C.Cl	3340	13		
CC(=O)[C@H]1CC[C@H]2[C@@H]3CC[C@H]4C[C@H](O)CC[C@]4(C)[C@H]3CC[C@]12C [BREXANOLONE]	< 50	-3		inhibition at 80 µM [3]: 40%
CC(C)[C@H](N)C(=O)O[C@@H](C)[C@H]1CC[C@H]2[C@@H]3CCC4=CC(=O)CC[C@]4(C)[C@H]3CC[C@]12C		23		inhibition at 10 µM [4]: 30%
CC(=O)[C@H]1CC[C@H]2[C@@H]3CCC4=C/C(=N/OC(=O)[C@@H](N)C(C)C)CC[C@]4(C)[C@H]3CC[C@]12C.Cl		27	57	solubility ([1]; buffer): 13000 µg/mL
CC(=O)[C@H]1CC[C@H]2[C@@H]3CC[C@H]4C[C@H](OC(=O)[C@@H](N)C(C)C)CC[C@]4(C)[C@H]3CC[C@]12C.Cl	< 50		49	
CC(=O)[C@H]1CC[C@H]2[C@@H]3CCC4=C[C@@H](OC(=O)[C@@H](N)Cc5c[nH]c6ccccc56)CC[C@]4(C)[C@H]3CC[C@]12C		1		
CC(=O)[C@H]1CC[C@H]2[C@@H]3CCC4=C[C@@H](OC(=O)[C@@H](N)Cc5ccccc5)CC[C@]4(C)[C@H]3CC[C@]12C.Cl	610			
CC(=O)[C@H]1CC[C@H]2[C@@H]3CCC4=C/C(=N\OC(=O)[C@@H](N)C(C)C)CC[C@]4(C)[C@H]3CC[C@]12C.Cl	15200	34	75	
CC(=O)[C@H]1CC[C@H]2[C@@H]3CCC4=C[C@@H](OC(=O)[C@@H]5CCCN5)CC[C@]4(C)[C@H]3CC[C@]12C.Cl	1530	15		
CC(=O)[C@H]1CC[C@H]2[C@@H]3CCC4=C[C@@H](OC(=O)[C@@H](N)C(C)C)CC[C@]4(C)[C@H]3CC[C@]12C.Cl	3850	8		
CC(=O)[C@H]1CC[C@H]2[C@@H]3CC[C@H]4C[C@@H](OC(=O)[C@@H](N)C(C)C)CC[C@]4(C)[C@H]3CC[C@]12C.Cl	< 50		40	
CC(=O)[C@H]1CC[C@H]2[C@@H]3CC[C@@H]4C[C@H](OC(=O)[C@@H](N)C(C)C)CC[C@]4(C)[C@H]3CC[C@]12C.Cl	300		31	
CC(=O)[C@H]1CC[C@H]2[C@@H]3CCC4=CC(=O)CC[C@]4(C)[C@H]3CC[C@]12C [PROGESTERONE]	< 50	4	60	inhibition at 20 µM [6]: 42%
CC(=O)[C@H]1CC[C@H]2[C@@H]3CC[C@@H]4C[C@@H](OC(=O)[C@@H](N)C(C)C)CC[C@]4(C)[C@H]3CC[C@]12C.Cl	< 50		11	
